CSC inhib = blocks cancer stem cells. cancer stem cell-like cells viability, luminescence. 1.1% of 300,000 active. inhibition, % at 7.5 µM; in the data active means inhibition above about 75%; tested in HMLE shEcad cells
Beta cell apopt = beta cell apoptosis inhibition. INS-1E cytokine-induced death, ATP luminescence, 48 h; percent of positive-control rescue, neutral wells zero. protection from apoptosis, % (concentration not given with the values). 0.8% of 300,000 active;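 active means Every replicate reaches about 75%, or at least half do and their mean reaches it too, limit read from the data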;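 further: 0% = cytokine-treated negative control wells and 100% = positive control rescue; higher means more ATP so stronger rescue from cytokine killing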
HIF act = HIF pathway transcriptional activation. U2OS HRE-luciferase reporter, luminescence; normalized: DMSO 0%, desferrioxamine 100%. activation, % at 7.5 µM (by protocol). 0.32% of 300,000 active;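 active means mean activation of at least 10% of the iron chelator positive control signal, with at least half of replicates also reaching 10%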
T cruzi inh = T. cruzi replication inhibition | T. cruzi beta-gal in NIH3T3, luminescence, 90 h | 1.4% of 300,000 active | inhibition, % (concentration not given with the values);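 active means mean inhibition across valid replicates above about 55%, limit read from the data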;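 further: signal also drops with host cell toxicity which is not excluded here; 0% = plate median of DMSO wells and 100% = zero luminescence signal; higher percent means less beta-gal luminescence so fewer parasites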
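Material: NIH/3T3 host cells with β-galactosidase reporter T. cruzi; Input: 5,000 host fibroblasts per well; Medium: DMEM, 2% fetal bovine serum; Compound: 50 nL DMSO compound solution per well; Schedule: 3 h host attachment, then at least 90 h co-culture; Detection: luminescent β-galactosidase signal after 60 min lysis.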
Calb FLC = C. albicans growth modulation with fluconazole | growth inhibition, % (test concentration not listed) | C. albicans CaCi-2 (fluconazole-resistant clinical isolate) + fluconazole, Alamar Blue growth, 48 h | 0.57% of 300,000 active;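 active means growth inhibition above about 58% in most replicates, limit read from the data, passing the limit was not always enough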;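 further: all wells also contain fluconazole at 8 µg/ml as a sub-toxic cotreatment; 0% = median of DMSO wells and 100% = median of geldanamycin control wells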
PolyA inhibitor = blocks polyadenylation in yeast reporter cells; S. cerevisiae SKY197-pL101 polyadenylation reporter, beta-gal luminescence; efflux-impaired pdr1/pdr3 knockout yeast; score 100 = 6 SD above DMSO; activity score, % at 12 µM; 0.02% of 300,000 active;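 active means lowest replicate activity score at least 50, where 100 means six control SD above control mean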;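 further: yeast exposed to compound for 9 h at 30 °C; higher score means more reporter readthrough which indicates perturbed polyadenylation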
* marks the source's active call; other numbers are inactive results; ? = inconclusive; · = not tested or not shown. Hits are enriched below; roughly 3.1% of the tested compounds scored in any of these assays.

SMILES	CSC inhib	Beta cell apopt	HIF act	T cruzi inh	Calb FLC	PolyA inhibitor
CC(C)Cn1c(O)c(N=NC(=O)c2cccc(S(=O)(=O)N3CCCCC3)c2)c2ccccc21	91*	38	0	12	25	14
CCOC(=O)c1ccc(NC(=O)Cn2ncc(Cl)c(Cl)c2=O)cc1	90*	8	-1	56*	64	-2
O=C(COC(=O)[C@@H]1CC(O)CN1S(=O)(=O)c1ccc2c(c1)OCCO2)Nc1cc(F)ccc1F (stereo partly specified)	-14	0	·	·	·	·
O=C(Cn1ncc2c([nH]c3ccccc32)c1=O)N1CCN(c2ccccn2)CC1	0	-5	0	-12	4	-5
Cc1c(C(=O)N(C)Cc2ccccc2)oc2ccc(S(=O)(=O)N3CCCC3)cc12	1	-1	-1	17	19	-9
c1ccc2c(NCCc3c[nH]c4ccccc34)c3ccccc3nc2c1	87*	·	13*	63*	12	15
CC(=O)c1ccccc1OCC(O)CN1CCN(CCN2C(=O)c3cccc4cccc(c34)C2=O)CC1 (stereo unspecified)	5	15	0	52	?	2
S=C(Nc1ccccc1)Nc1nc2ccccc2n1CCOc1ccc(Br)cc1	107*	41	-11	17	9	11
CC(C)(C)C(=O)Nc1sc2c(c1C#N)CCN(Cc1ccccc1)C2	-1	6	1	-1	2	-18
c1ccc(-c2cc(-c3nnc4n3N=C(c3ccc5ccccc5c3)CS4)[nH]n2)cc1	92*	11	2	59*	5	-11
Cc1cc(N/N=C/c2c(O)ccc3ccccc23)nc(-c2ccccc2O)n1	42	89*	6	-11	82*	-8
CCOc1cccc(C(=O)N/N=C/c2ccoc2)c1	-5	3	·	·	-7	·
COc1ccc(-n2nc(C(=O)NCC(=O)N3CCN(c4ccccc4)CC3)c3ccccc3c2=O)c(OC)c1	-24	0	-17	-1	79*	2
Clc1ccc2c(N/N=C/c3cccc(Br)c3)ccnc2c1	80*	81*	-5	51	-4	-29
O=C(C[n+]1cc(-c2ccc(Cl)c(Cl)c2)n2c1CCC2)N1c2ccccc2Sc2ccccc21	-10	1	0	55*	107*	-8
O=C(CCC1CCCC1)NCCS(=O)(=O)N1CCN(c2ccc(F)cc2)CC1	17	·	-24	-2	7	27
OCCN1CCN(CCSc2ccccc2)CC1	24	0	0	14	-6	5
COc1cccc(C2/C(=C(\O)c3ccc4c(c3)OCCO4)C(=O)C(=O)N2Cc2cccnc2)c1 (stereo unspecified)	3	-1	1	-4	4	3
CC(=O)Oc1ccc(-c2csc(Nc3cccc(C)n3)n2)cc1	79*	·	3	43	-2	-3
CC(C)Cc1ccc(CN2CCCC(NC(=O)CCn3cnnn3)C2)cc1 (stereo unspecified)	-6	·	0	56*	19	2
CN(Cc1ccccc1)C(=O)COC(=O)c1ccc(Br)o1	7	-6	·	·	·	·
CCN(C(=O)COC(=O)/C=C/c1ccco1)c1c(N)n(Cc2ccccc2)c(=O)[nH]c1=O	-6	0	·	·	·	·
O=C(CCc1ccccc1)NNC(=O)c1ccc(Cl)cc1	-14	-1	-1	0	2	-6
Cc1cc(/C=N/n2cnnc2)c(C)n1-c1ccc(Cl)cc1	-13	-10	0	39	-5	-40
Fc1ccc2nc(Nc3nc4c(F)cc(F)cc4s3)sc2c1	49	90*	4	-21	-10	4
SMILES	CSC inhib	Beta cell apopt	HIF act	T cruzi inh	Calb FLC	PolyA inhibitor
Cc1nnc(N/N=C/c2cc([N+](=O)[O-])c(N3CCC(C)CC3)cc2N2CCC(C)CC2)n1N	19	115*	2	46	-10	-17
CCCCCCCCCC[N+](C)(C)CC/C=C1/c2ccccc2Sc2ccc(Cl)cc21	106*	91*	0	47	?	10
Cc1ccc(-c2ccc([C@H]3[C@@H]4C=CCC[C@@]4(C)C(=O)N3Cc3ccccc3)c(F)c2)cc1	96*	5	0	28	-3	15
Cc1cccc(-c2cc3c(N=O)c4ccccc4c-3n[nH]2)c1	·	26	0	62*	-25	-7
Cc1cc(NC(=O)CCN2CCCCC2)ccc1Br	·	·	-1	-5	-5	-22
Cc1ccc(NC(=O)c2nc[nH]c2C(=O)NCCCNC(=O)c2[nH]cnc2C(=O)Nc2ccc(C)cc2)cc1	113*	38	·	·	·	·
Cc1[nH]n(-c2ccccc2)c(=O)c1/C=N/NC(=O)c1cccc(F)c1	49	92*	1	-25	-39	-1
Cc1cccc(CCN=c2c([N+](=O)[O-])nn(-c3ccccc3)n2O)c1	-3	9	0	43	33	-18
CC(=O)c1ccc(NC(=O)C(C)Sc2nnc(C3CC3)n2C2CC2)cc1 (stereo unspecified)	·	2	·	·	·	·
c1cncc(Nc2c3ccccc3nc3ccccc23)c1	21	27	1	35	-4	-10
Cc1ccc(Cn2ncc3c(N4CCOCC4)ncnc32)cc1	-12	-10	·	·	·	·
COc1cc(C(=O)O[C@H]2CC(C)=CC[C@@]3(C)CC[C@@](O)(C(C)C)[C@H]23)ccc1O	33	2	0	1	15	-6
Cc1ccc2c(C(=O)CCl)c(C)[nH]c2c1	22	-44	2	56*	1	-7
COc1ccc(-c2cc([C@H]3[C@@H]4C=CCC[C@@]4(C)C(=O)N3Cc3ccccc3)ccc2F)cc1	122*	-3	0	9	-10	14
O=C(N/N=C/c1cccnc1)c1ccc(NC(=O)c2ccc(Cl)cc2)cc1	·	9	39*	2	-30	13
Cc1nn(C)c(C)c1CN(C)S(=O)(=O)c1ccc2ccccc2c1	5	109*	·	·	·	·
COCCSc1nnc(NC(=O)CCS(=O)(=O)c2ccccc2)s1	21	-11	1	-33	88*	-11
CCOC(=O)c1c(-c2ccc(C)o2)csc1NC(=O)CSc1nnc(C)s1	0	-3	0	27	21	-8
O=C(/C=C/c1ccc(Cl)cc1)c1ccc([N+](=O)[O-])o1	?	115*	1	4	-5	-13
CC(=O)c1ccc(-c2ccc([C@H]3[C@@H]4C=CCC[C@@]4(C)C(=O)N3Cc3ccccc3)c(F)c2)cc1	121*	22	0	28	-7	?
CC(C)(C)OC(=O)[C@H](Cc1ccccc1)NC(=O)c1[nH]cnc1C(=O)Nc1ccc(Cl)cc1	120*	10	0	31	4	11
CC(NS(=O)(=O)c1ccc2c(c1)CC(C)N2C(=O)C1CC1)c1ccccc1 (stereo unspecified)	-6	0	0	-7	1	-3
Cc1cccc2c1-c1sc(C(=O)Nc3ccccc3N3CCN(C)CC3)cc1CO2	102*	4	0	28	?	-7
O=C(N/N=C/C=C/c1ccc2c(c1)OCO2)C(O)c1ccccc1 (stereo unspecified)	-10	-8	0	-1	23	-4
